Source: PubChem BioAssay
The entries come from a sample that favours hits as a whole.
UPR XBP1 act = activators of adaptive arm of unfolded protein response (XBP1); CHO-XBP1 luciferase reporter, IRE1-XBP1 UPR activation, luminescence; percent of tunicamycin response, DMSO as zero; activation, % at 20 µM; actives 0.33% (n = 330,000);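 active = versus positive control, 20 µM dose yields 30% or more activation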
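Test system: CHO-XBP1 luciferase reporter cells | Buffer or medium: Serum-containing F12 medium, 10% FBS | Schedule: 6 h compound exposure at 37 °C, 5% CO2 | Detection: Steady-Glo luciferase glow luminescence, 10 min after reagent addition | Read-out basis: Activation, % of tunicamycin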
T cruzi repl = blocks replication of Trypanosoma cruzi; T. cruzi beta-gal in NIH3T3, luminescence, 90 h; inhibition, % (concentration not given with the values); actives 1.4% (n = 300,000); AID 1885;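 active = mean inhibition across valid replicates above about 55%, limit read from the data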;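 also: signal also drops with host cell toxicity which is not excluded here; higher percent means less beta-gal luminescence so fewer parasites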
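System: NIH/3T3 fibroblasts plus reporter T. cruzi. Medium: DMEM plus 2% FBS. Probe or stimulus: 5000 reporter trypomastigotes per well. Compound: single 50 nL compound addition per well in DMSO. Incubation: co-culture of at least 90 h after 3 h attachment. Detection: GalScreen β-gal luminescence, detergent lysis, 60 min. Evaluation: parasite load inhibition, %.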
CHOP inhibitor = CHOP inhibition in unfolded protein response. CHO-K1 CHOP-promoter luciferase, tunicamycin-induced, 15-18 h. inhibition, % at 10 µM. actives 3.8% (n = 220,000). AID 2732;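 active = compounds that reduced the stress-induced luciferase reporter signal by more than about 70% of percent inhibition, limit read from the data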
Dynein cargo inh = dynein cargo transport inhibition; 3617.4 mouse cells, GR-EGFP nuclear translocation imaging; test concentration mostly 20 µM; stimulated with dexamethasone, 1 µM; stronger effect = lower value; z-score, hits read low; actives 0.47% (n = 220,000); AID 1381;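 active = plate z-score of nuclear minus cytoplasmic receptor signal below a set negative limit, without overly bright fluorescence or cell loss, cut at about -3.5 in these data, passing the limit was not always enough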;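 also: z-score of nuclear minus cytoplasmic ring GR-EGFP intensity difference per well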
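Buffer or medium: tetracycline-free induction medium containing charcoal-stripped FBS / Reagent: dexamethasone agonist, 1.0 µM final, for 30 min / Technique: automated 10x imaging of fixed Hoechst-stained cells / Times: induction 48 h, compound 1 h, agonist 30 min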
UPR CHOP act = apoptotic UPR (CHOP) activation. activation, % at 10 µM. AID 449763. CHO-CHOP luciferase reporter, luminescence; percent of tunicamycin response over DMSO baseline. actives 0.34% (n = 330,000);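 active = at 10 µM dose, activation of 40% or more, normalized to positive control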
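measured by = luciferase luminescence | assay system = CHO-CHOP cells, stable luciferase reporter of PERK-eIF2a-CHOP signalling | amount = 500 reporter cells seeded per well | timing = 6 h compound exposure at 37 °C after overnight seeding | controls = positive tunicamycin 10 µg/mL, negative DMSO alone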
Lmaj promast = inhibitors of Leishmania major promastigote growth. Leishmania major promastigotes, resazurin fluorescence viability. inhibition, % at 10 µM. actives 9% (n = 200,000); in the data active = inhibition above about 50%;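 also: promastigotes grown with compound for 44 hours at 28 °C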
Each line names hits and unclear results; the compound was inactive in the other large screens.

CCN(CC)C(=O)C1CCN(Cc2ccc(Br)cc2)CC1	Lmaj promast 92
O=C1CCCC2=C1C(c1cccs1)n1nc(SCc3ccccc3F)nc1N2 (configuration not stated)	Lmaj promast 91
CCOC(=O)C1=C(C)N(C)C(=O)NC1c1cccc([N+](=O)[O-])c1 (configuration not stated)	none (no result: CHOP inhibitor, Dynein cargo inh, Lmaj promast)
O=C(O)c1cc2c(s1)-c1ccccc1OC2	none
O=C(/C=C/c1ccc(Cl)cc1Cl)NCc1ccncc1	none
CC(=O)Nc1ccc(Nc2ncnc3c2cnn3-c2ccc(C)cc2C)cc1	Lmaj promast 68
COc1ccc(/C=C/c2ccncc2)cc1	T cruzi repl 74
CCCOc1ccc(OCCCCNC(C)CC)cc1 (configuration not stated)	Lmaj promast 99
COc1ccc2nc(Nc3nc(CSc4ccc(C)cc4)cc(=O)[nH]3)nc(C)c2c1	Lmaj promast 65
CCN1CCN(c2ccc(Nc3ccnc4ccccc34)cc2)CC1	none (no result: T cruzi repl, CHOP inhibitor, Dynein cargo inh, Lmaj promast)
Oc1ccc(/C=N/N(Cc2ccccc2)c2ccccc2)c(O)c1O	CHOP inhibitor 80 (no result: UPR XBP1 act, UPR CHOP act)
CCCCCCCC(=O)Nc1cc(C(=O)NCCC)ccc1N1CCC2(CC1)CC(c1ccccc1)=NO2	T cruzi repl 57 (no result: CHOP inhibitor, Dynein cargo inh, Lmaj promast)
Cc1ccc2nc(-c3ccc4c(c3)OCCO4)cn2c1	CHOP inhibitor 93.5 (no result: Lmaj promast)
CCOC(=O)c1ccc(NC(=O)CSc2nc3c(c(=O)n2C)SC(C)C3)cc1 (configuration not stated)	none
Cc1c(/C=N/NC(=O)CNc2ccccc2)c2ccccn2c1C(=O)c1ccncc1	Lmaj promast 100
CC(C)CCN1CCN(Cc2nc3ccccc3s2)CC1CCO (configuration not stated)	Lmaj promast 82
CCOC(=O)c1c(NC(=O)CN2C(=O)NC3(CCCCC3C)C2=O)sc(C)c1C (configuration not stated)	none
Cc1cc(C)c2c(N)c(C(=O)NC3CCCC3)sc2n1	none
Cc1ccc(NC(C)C(=O)N/N=C/c2ccc([N+](=O)[O-])s2)cc1 (configuration not stated)	T cruzi repl 82, Lmaj promast 100
C=CCc1ccccc1OCCNCc1ccccc1	Lmaj promast 71
Cc1ccc(S(=O)(=O)N/N=C/c2ccc(C(=O)O)cc2)cc1	none
Fc1ccccc1Nc1nc2c(s1)CCc1ccccc1-2	CHOP inhibitor 71 (no result: UPR XBP1 act, T cruzi repl, UPR CHOP act)
CC(=O)c1c(C)[nH]c(C(=O)OCc2csc(CC(=O)Nc3ccccc3C)n2)c1C	none (no result: T cruzi repl, CHOP inhibitor, Dynein cargo inh, Lmaj promast)
Cc1cc(Cl)ccc1NC(=O)CCC(=O)N/N=C/c1cccnc1	none (no result: CHOP inhibitor, Dynein cargo inh, Lmaj promast)
CCOC(=O)c1ccc(N/C=C/C(=O)C(C)(C)C)cc1	none
Fc1ccc(-n2cc(-c3ccccc3)c3c(N4CCOCC4)ncnc32)cc1	CHOP inhibitor 70
Cc1ccsc1-c1nc(-c2ccccc2)c(-c2ccccc2)[nH]1	CHOP inhibitor 82
Cc1nn(-c2ccccc2)c2sc(C(=O)NNC(=O)COc3ccccc3)cc12	none
O=C(c1ccc(F)cc1)N(NC(=O)C(O)(c1ccccc1)c1ccccc1)c1ccccc1	Lmaj promast 66
CCOc1ccc(NC(=O)CCc2nnc3ccc(N4CCC5(CC4)OCCO5)nn23)cc1	none (no result: CHOP inhibitor, Dynein cargo inh, Lmaj promast)
Cc1ccccc1CN(c1ccc(C(=O)Nc2ccccc2C(=O)NCc2ccco2)cc1)S(C)(=O)=O	Lmaj promast 81
CN(Cc1ccccc1)Cc1nc2c(c(=O)n(C)c(=O)n2C)n1Cc1ccc(F)cc1	none
Cc1ccc(C(=O)NC(=C(Cl)Cl)S(=O)(=O)c2ccc(C)cc2)cc1	Lmaj promast 62
Cc1cccc(N(C(=O)CNC(=O)c2cccs2)C(C(=O)NC2CCCC2)c2ccncc2)c1 (configuration not stated)	none (no result: CHOP inhibitor, Dynein cargo inh, Lmaj promast)
COC(=O)c1ccc(CSc2nnc(NC(=O)C3CC(=O)N(c4ccc5c(c4)OCCO5)C3)s2)cc1 (configuration not stated)	none
COc1cc(/C=C/c2cc[n+](C)cc2)ccc1OCC(=O)Nc1ccccc1	none (no result: CHOP inhibitor, Dynein cargo inh, Lmaj promast)
COc1ccc(CCN2CN(S(=O)(=O)c3ccc(OC)cc3)c3nc4ccccc4nc32)cc1	Lmaj promast 85
